# Measurements: ChEMBL document CHEMBL1123812, “Pyrroloisoquinoline antidepressants. 2. In-depth exploration of structure-activity relationships” (J Med Chem, 1987)
# Calls of active or inactive are those of the source.
# Legend:
# Mus musculus [1] = species on record: Mus musculus; experiment: Antagonism of tetrabenazine (TBZ)-induced depression measured in mice by motor activity; format: functional; settings: Mus musculus; read-out: ED50
# Procedure, shortened: (§1)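 Nonfasted male Swiss Webster mice, 18–24 g, ten per dose level and in saline controls. Test compound given ip 30 min before tetrabenazine 32 mg/kg ip; dose expressed as free base. Motor activity and ptosis scored. Control response ≤90% corrected by Abbott's formula.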
# Mus musculus [2] = species on record: Mus musculus; experiment: Gross behavioral effects ascertained in mice; S indicates significant stimulant properties.; format: functional, organism-based
# Procedure, shortened: (§2)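 Male Swiss Webster mice, 18–24 g, three per dose, given ip doses of 1, 3, 10, 30, 100 and 300 mg/kg. Observed for gross behavior and held for 4 days. Scored as weak (W), stimulant (S), depressant (D) or convulsant (C).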
# [3] = biological target: Norepinephrine transporter (Rattus norvegicus, UniProt Q9WTR4); experiment: Inhibition of uptake of tritiated norepinephrine (NE) in rat synaptosomes; format: subcellular, Brain
# Mus musculus [4] = species on record: Mus musculus; experiment: Antagonism of tetrabenazine (TBZ)-induced depression in mice measured for ptosis; format: functional; settings: Mus musculus; read-out: ED50; procedure, shortened: as §1
# [5] = biological target: Serotonin 2 (5-HT2) receptor (Rattus norvegicus, UniProt P30994+P08909+P14842); experiment: Binding affinity towards 5-hydroxytryptamine 2 receptor; format: protein assay
# [6] = biological target: Sodium-dependent dopamine transporter (Rattus norvegicus, UniProt P23977); experiment: Inhibition of the uptake of tritiated dopamine (DA) in rat synaptosomes; format: subcellular, Brain
# [7] = biological target: Sodium-dependent dopamine transporter (Rattus norvegicus) (UniProt P23977); experiment: Inhibition of tritiated dopamine (DA) uptake at 0.1 uM concentration; format: functional
# Procedure, shortened: (§3)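 Male Wistar rat brain synaptosomes (P2 fraction): hypothalamus for NE, striatum for DA, cerebral cortex for 5-HT. Buffer is Tris- or HEPES-buffered salt medium with glucose, ascorbate and nialamide, pH 7.4 at 37 °C. Preincubated 10 min at 37 °C with compound. Uptake started with [3H]NE 100–300 nM, [3H]DA 50–300 nM or [3H]5-HT 100–200 nM, incubated 3 min (DA) or 6–10 min (NE, 5-HT). Blanks held on ice. Filtered, counted by scintillation.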
# [8] = biological target: Sodium-dependent serotonin transporter (Rattus norvegicus) (UniProt P31652); experiment: Inhibition of tritiated serotonin(5-HT) uptake at 0.1 uM concentration; format: functional; procedure, shortened: as §3
# Rattus norvegicus = species on record: Rattus norvegicus; experiment: Ability to inhibit the uptake of tritiated norepinephrine (NE) at 0.1 uM concentration; format: functional; procedure, shortened: as §3
# Mus musculus [9] = species on record: Mus musculus; experiment: Gross behavioral effects ascertained in mice; W indicates weak stimulant or depressant activity of little significance.; format: functional, organism-based; procedure, shortened: as §2
# [10] = biological target: Sodium-dependent serotonin transporter (Rattus norvegicus) (UniProt P31652); experiment: Ability to inhibit the uptake of [3H]- serotonin(5-HT) 0.1 uM concentration at rat brain synaptosomes; format: functional, subcellular; procedure, shortened: as §3
# [11] = biological target: Norepinephrine transporter (Rattus norvegicus) (UniProt Q9WTR4); experiment: Ability to inhibit the uptake of [3H]norepinephrine (NE) 0.1 uM concentration at rat brain synaptosomes; format: functional, subcellular; procedure, shortened: as §3
# [12] = biological target: Serotonin 1 (5-HT1) receptor (Rattus norvegicus) (UniProt P28564+P30940+P19327+P28565); experiment: Binding affinity towards serotonin S1 receptor at 1.0 uM; format: protein assay
# Procedure, shortened: (§4)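 Rat brain crude synaptic membranes in 20 mM NaHEPES pH 7.5. Ligands: α1 cortex […] 0.4 nM, nonspecific with (-)-NE 100 μM, 30 min at 25 °C. […] D2 striatum [3H]spiperone 0.05 nM with (+)-butaclamol 1 μM, 45 min at 37 °C. S1 cortex [3H]5-HT 1 nM plus glutathione and MgCl2, with 5-HT 10 μM, 20 min at 37 °C. […] Samples filtered on GF/B and counted.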
# [13] = biological target: Muscarinic acetylcholine receptor (Rattus norvegicus) (UniProt P08482+P08483+P08485+P08911+P10980); experiment: Binding affinity towards Muscarinic acetylcholine receptor at 1.0 uM concentration; format: protein assay
# [14] = biological target: D(2) dopamine receptor (Rattus norvegicus) (UniProt P61169); experiment: Binding affinity towards dopamine receptor D2 at 1.0 uM concentration; procedure, shortened: as §4
# [15] = biological target: Adrenergic receptor alpha-1 (Rattus norvegicus) (UniProt P15823+P23944+P43140); experiment: Binding affinity towards alpha-1 adrenergic receptor at 1.0 uM concentration; format: protein assay; procedure, shortened: as §4
# [16] = biological target: Sodium-dependent dopamine transporter (Rattus norvegicus) (UniProt P23977); experiment: Ability to inhibit the uptake of [3H]dopamine (DA) 0.1 uM concentration at rat brain synaptosomes; format: functional, subcellular; procedure, shortened: as §3
# Mus musculus [17] = experiment: Ability to antagonise intraperitoneal dose; inactive (<10% antagonism) at 30 mg/kg is represented as I-30.; format: functional, organism-based; parameters: dose 30 mg/kg; procedure, shortened: as §1
# Mus musculus [18] = experiment: Ability to antagonise intraperitoneal dose; inactive (<10% antagonism) at 30 mgjkg is represented as I-30.; format: functional, organism-based; procedure, shortened: as §1
# [19] = biological target: Adrenergic receptor alpha-2 (Rattus norvegicus) (UniProt P22086+P19328+P22909); experiment: Binding affinity towards alpha-2 adrenergic receptor at 1.0 uM concentration; format: protein assay
# Sequence of Norepinephrine transporter (Rattus norvegicus) (Q9WTR4 as listed by the source): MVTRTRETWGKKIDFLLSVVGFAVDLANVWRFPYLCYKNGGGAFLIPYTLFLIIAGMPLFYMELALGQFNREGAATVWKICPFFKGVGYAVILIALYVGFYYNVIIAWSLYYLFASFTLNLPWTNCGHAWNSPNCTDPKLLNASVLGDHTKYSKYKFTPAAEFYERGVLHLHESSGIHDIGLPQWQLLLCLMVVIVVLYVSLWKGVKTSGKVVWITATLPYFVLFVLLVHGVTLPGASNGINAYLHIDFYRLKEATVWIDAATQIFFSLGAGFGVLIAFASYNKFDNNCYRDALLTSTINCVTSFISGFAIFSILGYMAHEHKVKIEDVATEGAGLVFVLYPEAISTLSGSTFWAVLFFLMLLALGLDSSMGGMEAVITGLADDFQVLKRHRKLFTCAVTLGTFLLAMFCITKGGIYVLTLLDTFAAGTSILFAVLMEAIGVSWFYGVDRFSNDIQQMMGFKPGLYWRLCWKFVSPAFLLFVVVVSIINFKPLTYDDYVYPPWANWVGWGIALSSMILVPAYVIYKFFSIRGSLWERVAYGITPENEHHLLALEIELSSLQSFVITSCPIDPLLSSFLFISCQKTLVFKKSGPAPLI
# Sequence of Norepinephrine transporter (Q9WTR4 whole entry): as the sequence (Q9WTR4 as listed by the source) above
# Sequence of Sodium-dependent dopamine transporter (P23977 whole entry): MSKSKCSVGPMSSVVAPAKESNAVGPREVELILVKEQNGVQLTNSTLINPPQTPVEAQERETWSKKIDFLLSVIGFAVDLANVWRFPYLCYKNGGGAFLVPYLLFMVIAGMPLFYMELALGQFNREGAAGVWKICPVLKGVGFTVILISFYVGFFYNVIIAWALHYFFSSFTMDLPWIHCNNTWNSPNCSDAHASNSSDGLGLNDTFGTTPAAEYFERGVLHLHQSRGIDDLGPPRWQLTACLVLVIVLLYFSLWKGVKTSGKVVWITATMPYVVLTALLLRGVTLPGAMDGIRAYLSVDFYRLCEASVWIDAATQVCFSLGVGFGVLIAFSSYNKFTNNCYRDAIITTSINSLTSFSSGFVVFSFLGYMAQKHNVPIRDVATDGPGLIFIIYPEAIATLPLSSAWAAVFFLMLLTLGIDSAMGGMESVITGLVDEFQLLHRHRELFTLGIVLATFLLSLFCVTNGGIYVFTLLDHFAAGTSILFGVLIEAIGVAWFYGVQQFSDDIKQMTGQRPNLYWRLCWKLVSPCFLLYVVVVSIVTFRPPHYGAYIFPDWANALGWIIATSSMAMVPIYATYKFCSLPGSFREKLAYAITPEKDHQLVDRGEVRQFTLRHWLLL
# Sequence of Sodium-dependent dopamine transporter (Rattus norvegicus) (P23977 whole entry): as above
# Sequence of Sodium-dependent serotonin transporter (Rattus norvegicus) (P31652 whole entry): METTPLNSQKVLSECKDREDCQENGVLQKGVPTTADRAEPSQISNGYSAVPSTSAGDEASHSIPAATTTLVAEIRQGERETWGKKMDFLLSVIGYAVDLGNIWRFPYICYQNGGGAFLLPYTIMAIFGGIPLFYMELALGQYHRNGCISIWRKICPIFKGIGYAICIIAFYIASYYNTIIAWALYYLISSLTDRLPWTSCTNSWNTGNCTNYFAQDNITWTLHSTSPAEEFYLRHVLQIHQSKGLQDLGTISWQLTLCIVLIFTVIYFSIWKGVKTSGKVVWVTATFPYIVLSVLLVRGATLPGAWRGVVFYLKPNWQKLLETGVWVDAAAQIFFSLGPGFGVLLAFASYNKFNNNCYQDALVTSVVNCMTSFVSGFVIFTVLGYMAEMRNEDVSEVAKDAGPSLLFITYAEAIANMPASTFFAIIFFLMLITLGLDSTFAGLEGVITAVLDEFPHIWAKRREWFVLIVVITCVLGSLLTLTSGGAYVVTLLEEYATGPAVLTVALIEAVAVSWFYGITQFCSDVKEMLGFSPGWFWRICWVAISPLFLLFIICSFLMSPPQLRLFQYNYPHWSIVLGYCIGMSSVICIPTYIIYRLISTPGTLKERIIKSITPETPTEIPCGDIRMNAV
# Sequence of D(2) dopamine receptor (Rattus norvegicus) (P61169 whole entry): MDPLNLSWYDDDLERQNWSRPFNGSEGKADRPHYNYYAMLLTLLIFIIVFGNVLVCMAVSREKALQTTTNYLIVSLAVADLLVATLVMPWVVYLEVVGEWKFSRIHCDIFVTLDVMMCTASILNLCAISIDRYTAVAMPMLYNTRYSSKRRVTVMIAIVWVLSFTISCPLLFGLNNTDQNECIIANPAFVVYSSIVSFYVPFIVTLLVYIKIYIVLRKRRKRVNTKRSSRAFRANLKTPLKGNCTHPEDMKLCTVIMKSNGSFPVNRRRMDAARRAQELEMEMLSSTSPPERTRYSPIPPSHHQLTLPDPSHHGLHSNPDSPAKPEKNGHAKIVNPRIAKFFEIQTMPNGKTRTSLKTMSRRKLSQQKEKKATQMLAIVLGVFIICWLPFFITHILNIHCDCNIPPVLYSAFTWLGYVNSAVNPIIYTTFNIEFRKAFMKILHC
SMILES,ED50 (Mus musculus [1]),behavior (Mus musculus [2]),Ki [3],ED50 (Mus musculus [4]),Ki [6],inhibition [7],behavior (Mus musculus [9]),other results
Br.Clc1cccc([C@@H]2CN3CCC[C@@H]3c3ccccc32)c1,~0.1 mg/kg,Stimulant,0.45 nM,< 1 mg/kg,2.5 nM,,,Ki [5]: 49 nM
Br.c1ccc([C@H]2CN3CCC[C@H]3c3ccsc32)cc1,5 mg/kg,Significant stimulant,1.4 nM,0.79 mg/kg,5.2 nM,,,
Fc1ccc([C@@H]2CN3CCC[C@H]3c3ccccc32)cc1,> 60 mg/kg,,,> 10 mg/kg,,43%,Weak,inhibition [8]: 3%; Inhibition (Rattus norvegicus): 61%
Br.c1ccc([C@@H]2CN3CCCCC[C@H]3c3ccccc32)cc1,~40 mg/kg,,,~40 mg/kg,,19%,Weak,inhibition [10]: 6%; inhibition [11]: 13%
COc1cccc2c1[C@H](c1ccccc1)CN1CCC[C@@H]21,20.7 mg/kg,,,13.9 mg/kg,,0%,Weak,inhibition [8]: 31%; Inhibition (Rattus norvegicus): 5%
O=C(CCCN1CCC(O)(c2ccc(Cl)cc2)CC1)c1ccc(F)cc1,,,,,,,,inhibition [12]: 58%
Br.CSc1ccc([C@@H]2CN3CCC[C@H]3c3ccccc32)cc1,> 75 mg/kg,,,10.9 mg/kg,,,,inhibition [13]: 0%; inhibition [14]: 28%; inhibition [15]: 43%
C[C@@H]1[C@@H](c2ccccc2)c2ccccc2[C@@H]2CCCN12,,,,,,,Weak,inhibition [10]: 12%; inhibition [16]: 0%; ED50 (Mus musculus [17]): inactive; ED50 (Mus musculus [18]): inactive; inhibition [11]: 4%
COc1ccc([C@@H]2CN3CCC[C@H]3c3ccccc32)cc1OC,,,,29.4 mg/kg,,11%,Weak,inhibition [8]: 27%; Inhibition (Rattus norvegicus): 9%; ED50 (Mus musculus [17]): inactive
Br.c1ccc([C@H]2CN3CCC[C@H]3c3[nH]c4ccccc4c32)cc1,1.07 mg/kg,Significant stimulant,2.3 nM,0.3 mg/kg,2.9 nM,,,
c1ccc([C@@H]2CN3CCC[C@@H]3c3ccccc32)cc1 (stereo in doubt; (+)-7b),,Stimulant,,,,,,inhibition [19]: 64%; inhibition [14]: 40%
Br.Nc1ccc([C@@H]2CN3CCC[C@@H]3c3ccccc32)cc1,~0.02 mg/kg,Significant stimulant,0.2 nM,~0.01 mg/kg,0.86 nM,,,
Br.Clc1cccc2c1[C@H](c1ccccc1)CN1CCC[C@@H]21,> 3 mg/kg,,,> 3 mg/kg,,6%,,inhibition [8]: 0%; Inhibition (Rattus norvegicus): 3%
Br.Fc1c(F)c(F)c([C@@H]2CN3CCC[C@@H]3c3ccccc32)c(F)c1F,,,,,,14%,,inhibition [8]: 2%; Inhibition (Rattus norvegicus): 42%
Clc1cccc2c1[C@H]1CCCN1C[C@H]2c1ccccc1,,,,,,45%,,inhibition [8]: 22%; Inhibition (Rattus norvegicus): 4%
Br.COc1ccc([C@@H]2CN3CCC[C@@H]3c3ccccc32)cc1OC,2 mg/kg,,3.4 nM,0.13 mg/kg,71.9 nM,,Partial stimulant,inhibition [13]: -1%; inhibition [19]: 15%; inhibition [14]: -1%; inhibition [15]: 58%

SMILES,ED50 (Mus musculus [1]),behavior (Mus musculus [2]),Ki [3],ED50 (Mus musculus [4]),Ki [6],inhibition [7],behavior (Mus musculus [9]),other results
CSc1ccc([C@@H]2CN3CCC[C@@H]3c3ccccc32)cc1 (stereo in doubt; (+)-48b),,,,,,,,inhibition [12]: 31%
Br.Oc1ccc([C@@H]2CN3CCC[C@H]3c3ccccc32)cc1,,,,2 mg/kg,,26%,Partial stimulant,Inhibition (Rattus norvegicus): 78%; ED50 (Mus musculus [17]): inactive; inhibition [14]: 59%
Br.Oc1cccc([C@@H]2CN3CCC[C@H]3c3ccccc32)c1,> 30 mg/kg,Stimulant,15.1 nM,3.1 mg/kg,44.8 nM,,,
c1ccc(C[C@H]2CN3CCC[C@H]3c3ccccc32)cc1,,,,,,,,inhibition [10]: 32%; inhibition [16]: 19%; ED50 (Mus musculus [17]): inactive; ED50 (Mus musculus [18]): inactive; inhibition [11]: 69%
Br.C[C@]1(c2ccccc2)CN2CCC[C@H]2c2ccccc21,27.2 mg/kg,Significant stimulant,1.25 nM,0.44 mg/kg,7.4 nM,,,
Br.Oc1cccc([C@@H]2CN3CCC[C@@H]3c3ccccc32)c1,> 10 mg/kg,Significant stimulant,0.85 nM,0.11 mg/kg,10.1 nM,,,
Br.COc1cccc([C@@H]2CN3CCC[C@H]3c3ccccc32)c1,> 60 mg/kg,,16.1 nM,> 60 mg/kg,,35%,Weak,
Clc1cccc([C@@H]2CN3CCC[C@H]3c3ccccc32)c1,,,100 nM,,,67%,,inhibition [8]: 11%
C#Cc1ccc([C@@H]2CN3CCC[C@@H]3c3ccccc32)cc1,~0.5 mg/kg,Significant stimulant,,~0.5 mg/kg,,,,
COc1ccccc1[C@@H]1CN2CCC[C@H]2c2ccccc21,,,,,,-3%,,inhibition [8]: -2%; Inhibition (Rattus norvegicus): 65%
COc1cc2c(cc1OC)[C@H]1CCCN1C[C@H]2c1ccccc1,15.1 mg/kg,Stimulant,53.7 nM,3.8 mg/kg,15 nM,,,inhibition [14]: 6%
CNCCC(Oc1ccc(C(F)(F)F)cc1)c1ccccc1 (stereo not given),,,,,,,,inhibition [12]: 13%; inhibition [14]: 12%
FC(F)(F)c1ccc([C@@H]2CN3CCC[C@H]3c3ccccc32)cc1,,,,,,7%,,inhibition [10]: 15%; inhibition [11]: -1%
Clc1ccc([C@@H]2CN3CCC[C@@H]3c3cc(Cl)ccc32)cc1,37.4 mg/kg,,3.2 nM,~4 mg/kg,3.2 nM,,Partial stimulant,inhibition [12]: 11%; inhibition [19]: 10%; inhibition [14]: 55%; inhibition [15]: 20%
Br.Fc1c(F)c(F)c([C@@H]2CN3CCC[C@H]3c3ccccc32)c(F)c1F,,,,,,0%,,inhibition [8]: 4%; Inhibition (Rattus norvegicus): 12%
c1ccc([C@@H]2CN3CCC[C@@H]3c3ccccc32)cc1,,,,,,,Partial stimulant,inhibition [10]: 16%; inhibition [16]: 6%; ED50 (Mus musculus [17]): inactive; ED50 (Mus musculus [18]): inactive; inhibition [11]: 4%
